Data published in ChEMBL document CHEMBL1138552, “Synthesis of modified pyrimidine bases and positive impact of chemically reactive substituents on their in vitro antiproliferative activity” (Eur J Med Chem, 2009).

Tests used:
[1] = tested on: HeLa; assay: Growth inhibition of human HeLa cells after 72 hrs by MTT assay; type: functional, cell-based
Procedure, shortened: (§1)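 Cells were seeded on day 0 at 1 × 10⁴–3 × 10⁴ cells/mL according to doubling time. Compound was added in 10-fold dilutions (10⁻⁸–10⁻⁴ M) from DMSO stocks (final DMSO ≤0.25%, solvent control run) and incubated 72 h. Percentage of growth was calculated, four parallel samples in three experiments. IC50 was derived by linear regression between the concentrations bracketing PG 50; if none fell below, the result was reported as >highest concentration.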

[2] = tested on: MIA PaCa-2; assay: Growth inhibition of human MIAPaCa2 cells after 72 hrs by MTT assay; type: functional, cell-based; conditions: MIA PaCa-2, 72 h; procedure, shortened: as §1
[3] = tested on: SW-620; assay: Growth inhibition of human SW620 cells after 72 hrs by MTT assay; type: functional, cell-based; conditions: SW-620, 72 h; procedure, shortened: as §1
[4] = tested on: MCF7; assay: Growth inhibition of human MCF7 cells after 72 hrs by MTT assay; type: functional, cell-based; conditions: MCF7, 72 h
Procedure, shortened: as §1, with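 “time.” for “time. Compound was added in 10-fold dilutions (10⁻⁸–10⁻⁴ M) from DMSO stocks (final DMSO ≤0.25%, solvent control run) and incubated 72 h.”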

[5] = tested on: NCI-H460; assay: Growth inhibition of human H460 cells after 72 hrs by MTT assay; type: functional, cell-based; conditions: NCI-H460, 72 h; procedure, shortened: as §1
[6] = tested on: HeLa; assay: Cell cycle arrest in human HeLa cells assessed as accumulation at subG1 phase at 10 uM after 72 hrs by flow cytometry; type: functional
Procedure, shortened: (§2)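 HeLa cells seeded at 2 × 10⁵ per well; compound added after 24 h. At 24, 48 and 72 h, attached and floating cells were pooled, PBS-washed, fixed in 70% ethanol, then stained with propidium iodide plus RNase A. Flow cytometry counted 20 000 events, and phase percentages came from DNA histograms. At least two experiments in triplicate; Student t-test (p < 0.05).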

[7] = tested on: HeLa; assay: Cell cycle arrest in human HeLa cells assessed as accumulation at subG1 phase at 10 uM after 48 hrs by flow cytometry; type: functional; procedure, shortened: as §2
[8] = tested on: HeLa; assay: Cell cycle arrest in human HeLa cells assessed as accumulation at subG1 phase at 10 uM after 24 hrs by flow cytometry; type: functional; procedure, shortened: as §2
[9] = tested on: HeLa; assay: Cell cycle arrest in human HeLa cells assessed as accumulation at G2/M phase at 10 uM after 48 hrs by flow cytometry; type: functional; procedure, shortened: as §2
[10] = tested on: HeLa; assay: Cell cycle arrest in human HeLa cells assessed as accumulation at G2/M phase at 10 uM after 72 hrs by flow cytometry; type: functional; procedure, shortened: as §2
[11] = tested on: HaCaT; assay: Growth inhibition of human HaCaT cells after 72 hrs by MTT assay; type: cell-based; procedure, shortened: as §1
[12] = tested on: HeLa; assay: Cell cycle arrest in human HeLa cells assessed as accumulation at G2/M phase at 10 uM after 24 hrs by flow cytometry; type: functional; procedure, shortened: as §2
[13] = tested on: HeLa; assay: Cell cycle arrest in human HeLa cells assessed as accumulation at S phase at 10 uM after 72 hrs by flow cytometry; type: functional; procedure, shortened: as §2
[14] = tested on: HeLa; assay: Cell cycle arrest in human HeLa cells assessed as accumulation at S phase at 10 uM after 48 hrs by flow cytometry; type: functional; procedure, shortened: as §2
[15] = tested on: HeLa; assay: Cell cycle arrest in human HeLa cells assessed as accumulation at S phase at 10 uM after 24 hrs by flow cytometry; type: functional; procedure, shortened: as §2
[16] = tested on: HeLa; assay: Cell cycle arrest in human HeLa cells assessed as accumulation at G0/G1 phase at 10 uM after 72 hrs by flow cytometry; type: functional; procedure, shortened: as §2
[17] = tested on: HeLa; assay: Cell cycle arrest in human HeLa cells assessed as accumulation at G0/G1 phase at 10 uM after 48 hrs by flow cytometry; type: functional; procedure, shortened: as §2
[18] = tested on: HeLa; assay: Cell cycle arrest in human HeLa cells assessed as accumulation at G0/G1 phase at 10 uM after 24 hrs by flow cytometry; type: functional; procedure, shortened: as §2
[19] = tested on: HeLa; assay: Cell cycle arrest in human HeLa cells assessed as accumulation at subG1 phase at 20 uM after 48 hrs by flow cytometry; type: functional
Procedure, shortened: (§3)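 Seeded 2 × 10⁵ cells per well; compound added after 24 h. At 24, 48 and 72 h post-treatment, attached cells were trypsinized and pooled with floating cells. Cells were PBS-washed, fixed in 70% ethanol, then stained with propidium iodide plus RNase A. DNA histograms came from 20 000 events per sample and gave the phase percentages. At least two experiments were run in triplicate, with Student t-test (p < 0.05).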

[20] = tested on: HeLa; assay: Cell cycle arrest in human HeLa cells assessed as accumulation at subG1 phase at 20 uM after 24 hrs by flow cytometry; type: functional; procedure, shortened: as §3
[21] = tested on: HeLa; assay: Cell cycle arrest in human HeLa cells assessed as accumulation at subG1 phase at 20 uM after 72 hrs by flow cytometry; type: functional; procedure, shortened: as §3
[22] = tested on: HeLa; assay: Cell cycle arrest in human HeLa cells assessed as accumulation at G0/G1 phase at 20 uM after 24 hrs by flow cytometry; type: functional; procedure, shortened: as §3
[23] = tested on: HeLa; assay: Cell cycle arrest in human HeLa cells assessed as accumulation at G0/G1 phase at 20 uM after 48 hrs by flow cytometry; type: functional; procedure, shortened: as §3
[24] = tested on: HeLa; assay: Cell cycle arrest in human HeLa cells assessed as accumulation at G0/G1 phase at 20 uM after 72 hrs by flow cytometry; type: functional; procedure, shortened: as §3
[25] = tested on: HeLa; assay: Cell cycle arrest in human HeLa cells assessed as accumulation at S phase at 20 uM after 24 hrs by flow cytometry; type: functional; procedure, shortened: as §3
[26] = tested on: HeLa; assay: Cell cycle arrest in human HeLa cells assessed as accumulation at S phase at 20 uM after 48 hrs by flow cytometry; type: functional; procedure, shortened: as §3
[27] = tested on: HeLa; assay: Cell cycle arrest in human HeLa cells assessed as accumulation at S phase at 20 uM after 72 hrs by flow cytometry; type: functional; procedure, shortened: as §3
[28] = tested on: HeLa; assay: Cell cycle arrest in human HeLa cells assessed as accumulation at G2/M phase at 20 uM after 24 hrs by flow cytometry; type: functional; procedure, shortened: as §3
[29] = tested on: HeLa; assay: Cell cycle arrest in human HeLa cells assessed as accumulation at G2/M phase at 20 uM after 48 hrs by flow cytometry; type: functional; procedure, shortened: as §3
[30] = tested on: HeLa; assay: Cell cycle arrest in human HeLa cells assessed as accumulation at G2/M phase at 20 uM after 72 hrs by flow cytometry; type: functional; procedure, shortened: as §3

| Structure (SMILES) | IC50 [1] [µM] | IC50 [2] [µM] | IC50 [3] [µM] | IC50 [4] [µM] | IC50 [5] [µM] | other results |
| --- | --- | --- | --- | --- | --- | --- |
| O=c1nc(NO)cc[nH]1 [N4-hydroxycytosine] | > 100 | > 100 | > 100 | > 100 | > 100 |  |
| N[C@H](CSCC(=O)Nc1c[nH]c(=O)[nH]c1=O)C(=O)O | 86 | 80 | 70 | > 100 | > 100 |  |
| CSc1cc[nH]c(=O)n1 | > 100 | > 100 | > 100 | > 100 | > 100 |  |
| Cn1cc(CO)c(N)nc1=O | > 100 | > 100 | > 100 | > 100 | > 100 |  |
| O=c1[nH]c(=O)n(COC(CO)CO)cc1O | > 100 | > 100 | > 100 | > 100 | > 100 |  |
| O=c1[nH]cc(F)c(=O)[nH]1 [FLUOROURACIL] | 4 | 10 | 9 |  | 2 | Activity [6]: 26%; Activity [7]: 12%; Activity [8]: 10%; Activity [9]: 0%; Activity [10]: 0%; IC50 [11]: 0.4 µM; Activity [12]: 1%; Activity [13]: 43%; Activity [14]: 41%; Activity [15]: 39%; Activity [16]: 57%; Activity [17]: 59%; Activity [18]: 60% |
| CC(C)(C)OC(=O)NCCNCC(=O)Nc1c[nH]c(=O)[nH]c1=O | 50 | 50 | 50 | > 100 | > 100 |  |
| O=C(CCl)Nc1c[nH]c(=O)[nH]c1=O | 4 | 17 | 12 | 15 | 14 | IC50 [11]: > 100 µM; Activity [19]: 14%; Activity [20]: 12%; Activity [21]: 25%; Activity [22]: 50%; Activity [23]: 48%; Activity [24]: 50%; Activity [25]: 43%; Activity [26]: 45%; Activity [27]: 48%; Activity [28]: 6%; Activity [29]: 7%; Activity [30]: 8% |
| Cc1ccc(S(=O)(=O)Nc2ccn(C)c(=O)n2)cc1 | > 100 | > 100 | > 100 | > 100 | > 100 |  |
| O=c1ccn(COC(CO)CO)c(=O)[nH]1 | > 100 | > 100 | > 100 | > 100 | > 100 |  |
| O=c1[nH]c(=O)n(COC(CO)CO)cc1I [IODACYCLUR] | 30 | > 100 | > 100 | > 100 | > 100 |  |
| Cc1cc(=O)[nH]c(=O)n1COC(CO)CO | > 100 | > 100 | > 100 | > 100 | > 100 |  |
| O=C(CCl)Nc1cn(COC(CO)CO)c(=O)[nH]c1=O | 12 | 18 | 19 | 32 | 24 | IC50 [11]: > 100 µM |
| Nc1cn(COC(CO)CO)c(=O)[nH]c1=O | > 100 | > 100 | > 100 | > 100 | > 100 |  |
| COc1ccc(CSCCN(CCSCc2ccc(OC)cc2)CC(=O)Nc2c[nH]c(=O)[nH]c2=O)cc1 | 4 | 3 | 70 | > 100 | 76 | IC50 [11]: 9 µM; Activity [19]: 24%; Activity [20]: 17%; Activity [21]: 58%; Activity [22]: 56%; Activity [23]: 59%; Activity [24]: 43%; Activity [25]: 24%; Activity [26]: 27%; Activity [27]: 44%; Activity [28]: 20%; Activity [29]: 13%; Activity [30]: 13% |
| NCC(=O)Nc1c[nH]c(=O)[nH]c1=O | > 100 | > 100 | > 100 | > 100 | > 100 |  |
| Cn1ccc(N)nc1=O | 12 | > 100 | > 100 | > 100 | > 100 |  |
| Cc1c(I)c(=O)[nH]c(=O)n1COC(CO)CO [IODMETACYCLUR] | 73 | > 100 | > 100 | > 100 | > 100 |  |
| Cc1ccc(S(=O)(=O)Nc2cc[nH]c(=O)n2)cc1 | > 100 | > 100 | > 100 | 27 | > 100 |  |
